Assay results as given in ChEMBL document CHEMBL1177806, “Synthesis and biological activity of halophenols as potent antioxidant and cytoprotective agents” (Bioorg Med Chem Lett, 2010).
pEC50, pIC50: −log10 of the molar value. The source made the active and inactive calls. No cut-off for these calls is given here.

Tests used:
[1] = Antioxidant activity assessed as DPPH scavenging activity at 100 ug/mL; type: functional
HUVEC [2] = assay: Cytoprotective activity against H2O2-induced cell injury in HUVEC cells at 5 ug/mL after 4 hrs […]; type: functional, cell-based; conditions: Homo sapiens
[3] = Antioxidant activity assessed as DPPH scavenging activity after 4 hrs […]; type: functional
HUVEC [4] = assay: Cytoprotective activity against H2O2-induced cell injury in HUVEC cells; type: functional, cell-based; conditions: Homo sapiens
Procedure, shortened: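 Cytoprotection was measured in human umbilical vein endothelial cells (HUVEC) injured with hydrogen peroxide and reported as EC50.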

SMILES: COc1cc(C(=O)c2ccccc2)c(Br)c(Br)c1OC
- Activity [1]: inactive
- Activity (HUVEC [2]): inactive

SMILES: COc1ccc(Br)cc1Cc1cc(OC)c(OC)cc1Br
- Activity [1]: inactive
- Activity (HUVEC [2]): inactive

SMILES: COc1ccc(Cc2ccc(Cl)cc2)cc1OC
- Activity [1]: inactive
- Activity (HUVEC [2]): inactive

SMILES: COc1ccc(Cc2cccc(Cl)c2)cc1OC
- Activity [1]: inactive
- Activity (HUVEC [2]): inactive

SMILES: COc1ccc(C(=O)c2c(Br)c(OC)c(OC)c(OC)c2Br)cc1OC
- Activity [1]: inactive
- Activity (HUVEC [2]): inactive

SMILES: O=C(c1cc(Br)ccc1O)c1cc(O)c(O)cc1Br
- pIC50 [3]: 4.10
- pEC50 (HUVEC [4]): 6.40

SMILES: Oc1cc(Br)c(Cc2ccc(O)c(Br)c2)cc1O
- pIC50 [3]: 4.06
- pEC50 (HUVEC [4]): 4.89

SMILES: Oc1ccc(Cc2cccc(Cl)c2)cc1O
- pIC50 [3]: 3.65
- Activity (HUVEC [2]): inactive

SMILES: O=C(c1ccc(O)c(O)c1)c1c(Cl)c(O)c(O)c(O)c1Cl
- pIC50 [3]: 4.06
- Activity (HUVEC [2]): inactive

SMILES: COc1ccc(Cc2c(Br)c(OC)c(OC)c(OC)c2Br)cc1OC
- Activity [1]: inactive
- Activity (HUVEC [2]): inactive

SMILES: O=C(c1ccc(O)c(O)c1)c1ccccc1Cl
- pIC50 [3]: 3.95
- Activity (HUVEC [2]): inactive

SMILES: O=C(c1ccccc1)c1cc(O)c(O)c(Br)c1Br
- pIC50 [3]: 4.06
- pEC50 (HUVEC [4]): 6.10

SMILES: Cc1cc(C(C)(C)C)c(O)c(C(C)(C)C)c1 [BUTYLATED HYDROXYTOLUENE]
- pIC50 [3]: 3.77

SMILES: COc1cc(Br)c(C(=O)c2ccccc2)cc1OC
- Activity [1]: inactive
- Activity (HUVEC [2]): inactive

SMILES: COc1ccc(C(=O)c2ccc(Cl)cc2)cc1OC
- Activity [1]: inactive
- Activity (HUVEC [2]): inactive

SMILES: Oc1ccc(Cc2ccccc2Cl)cc1O
- pIC50 [3]: 3.88
- Activity (HUVEC [2]): inactive

SMILES: COc1cc(Br)c(Cc2ccccc2)cc1OC
- Activity [1]: inactive
- Activity (HUVEC [2]): inactive

SMILES: COc1cc(Cc2ccccc2)c(Br)c(Br)c1OC
- Activity [1]: inactive
- Activity (HUVEC [2]): inactive

SMILES: COc1ccc(C(=O)c2c(Cl)c(OC)c(OC)c(OC)c2Cl)cc1OC
- Activity [1]: inactive
- Activity (HUVEC [2]): inactive

SMILES: Oc1cc(Br)c(Cc2cc(Br)ccc2O)cc1O
- pIC50 [3]: 4.05
- pEC50 (HUVEC [4]): 5.96

SMILES: O=C(c1ccc(O)c(Br)c1)c1cc(O)c(O)cc1Br
- pIC50 [3]: 4.21
- pEC50 (HUVEC [4]): 5.70

SMILES: O=C(c1ccccc1)c1cc(O)c(O)cc1Br
- pIC50 [3]: 4.08
- pEC50 (HUVEC [4]): 4.94

SMILES: COc1ccc(Cc2cc(OC)c(OC)cc2Br)cc1Br
- Activity [1]: inactive
- Activity (HUVEC [2]): inactive

SMILES: COc1ccc(C(=O)c2ccccc2)cc1OC
- Activity [1]: inactive
- Activity (HUVEC [2]): inactive

SMILES: Oc1cc(Cc2ccccc2)c(Br)c(Br)c1O
- pIC50 [3]: 4.06
- pEC50 (HUVEC [4]): 5.41

SMILES: O=C(c1cccc(Cl)c1)c1ccc(O)c(O)c1
- pIC50 [3]: 3.96
- pEC50 (HUVEC [4]): 5.30

SMILES: COc1ccc(Cc2c(Cl)c(OC)c(OC)c(OC)c2Cl)cc1OC
- Activity [1]: inactive
- Activity (HUVEC [2]): inactive

SMILES: COc1ccc(Cc2ccccc2Cl)cc1OC
- Activity [1]: inactive
- Activity (HUVEC [2]): inactive

SMILES: Oc1ccc(Cc2c(Cl)c(O)c(O)c(O)c2Cl)cc1O
- pIC50 [3]: 3.99
- Activity (HUVEC [2]): inactive

SMILES: O=C(c1ccc(O)c(O)c1)c1c(Br)c(O)c(O)c(O)c1Br
- pIC50 [3]: 4.02
- Activity (HUVEC [2]): inactive

SMILES: COc1ccc(C(=O)c2cc(OC)c(OC)cc2Br)cc1Br
- Activity [1]: inactive
- Activity (HUVEC [2]): inactive

SMILES: O=C(c1ccc(Cl)cc1)c1ccc(O)c(O)c1
- pIC50 [3]: 3.99
- pEC50 (HUVEC [4]): 5.05

SMILES: COc1cc(Br)c(C(=O)c2cc(Br)ccc2OC)cc1OC
- Activity [1]: inactive
- Activity (HUVEC [2]): inactive

SMILES: Oc1ccc(Cc2ccc(Cl)cc2)cc1O
- pIC50 [3]: 3.69
- pEC50 (HUVEC [4]): 5.06

SMILES: Oc1ccc(Cc2c(Br)c(O)c(O)c(O)c2Br)cc1O
- pIC50 [3]: 4.07
- Activity (HUVEC [2]): inactive

SMILES: Oc1cc(Br)c(Cc2ccccc2)cc1O
- pIC50 [3]: 3.79
- pEC50 (HUVEC [4]): 4.91

SMILES: O=c1c(O)c(-c2ccc(O)c(O)c2)oc2cc(O)cc(O)c12 [QUERCETIN]
- pEC50 (HUVEC [4]): 4.74
